Reference: ChEMBL document CHEMBL3297709, “High affinity ligands and potent antagonists for the α1D-adrenergic receptor. Novel 3,8-disubstituted [1]benzothieno[3,2-d]pyrimidine derivatives” (Eur J Med Chem, 2014)

Tests used:
[1] = target: T1, Alpha-1A adrenergic receptor (Homo sapiens, UniProt P35348); test: Displacement of [125I]BE2254 from human alpha1a receptor expressed in HEK293 cells; format: cell-based
T1 sequence (P35348 whole entry): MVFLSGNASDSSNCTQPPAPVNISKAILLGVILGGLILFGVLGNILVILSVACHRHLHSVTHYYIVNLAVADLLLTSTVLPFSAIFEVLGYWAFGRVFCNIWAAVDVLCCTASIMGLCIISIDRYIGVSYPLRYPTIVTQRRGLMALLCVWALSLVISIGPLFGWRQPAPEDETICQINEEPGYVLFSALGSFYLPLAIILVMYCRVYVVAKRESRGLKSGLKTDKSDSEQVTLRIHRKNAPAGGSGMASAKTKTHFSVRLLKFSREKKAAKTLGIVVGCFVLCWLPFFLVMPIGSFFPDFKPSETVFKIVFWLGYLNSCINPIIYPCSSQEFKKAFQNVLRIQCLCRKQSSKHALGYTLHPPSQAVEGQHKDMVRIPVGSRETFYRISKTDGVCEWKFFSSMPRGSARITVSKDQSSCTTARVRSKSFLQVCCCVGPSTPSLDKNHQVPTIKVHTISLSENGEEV
Outline: (§1)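 Membranes from HEK293 cells stably transfected with human α1A, α1B or α1D receptor cDNA, selected under 400 µg/mL geneticin. Competition against 50 pM [125I]BE2254; nonspecific binding defined with 10 µM phentolamine. Curves fitted by nonlinear regression. Mean ± SE of three experiments run in duplicate.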

[2] = target: T2, Alpha-1B adrenergic receptor (Homo sapiens, UniProt P35368); test: Displacement of [125I]BE2254 from human alpha1b receptor expressed in HEK293 cells; format: cell-based; outline: as §1
T2 sequence (P35368 whole entry): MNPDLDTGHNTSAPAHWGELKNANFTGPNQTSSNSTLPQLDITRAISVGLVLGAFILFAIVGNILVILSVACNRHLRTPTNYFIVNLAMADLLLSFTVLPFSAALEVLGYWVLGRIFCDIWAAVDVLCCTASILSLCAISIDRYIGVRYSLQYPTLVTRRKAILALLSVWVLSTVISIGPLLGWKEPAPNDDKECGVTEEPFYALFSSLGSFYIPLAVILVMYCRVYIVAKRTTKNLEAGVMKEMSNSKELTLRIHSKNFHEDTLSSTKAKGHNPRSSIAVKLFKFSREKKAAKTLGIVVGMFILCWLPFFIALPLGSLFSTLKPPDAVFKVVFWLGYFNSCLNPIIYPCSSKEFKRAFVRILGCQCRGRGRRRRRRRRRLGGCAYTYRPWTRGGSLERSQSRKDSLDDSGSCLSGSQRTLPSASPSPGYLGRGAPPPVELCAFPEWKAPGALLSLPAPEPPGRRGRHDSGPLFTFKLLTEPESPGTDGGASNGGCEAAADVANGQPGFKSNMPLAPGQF

[3] = target: T3, Alpha-1D adrenergic receptor (Homo sapiens, UniProt P25100); test: Displacement of [125I]BE2254 from human alpha1d receptor expressed in HEK293 cells; format: cell-based; outline: as §1
T3 sequence (P25100 whole entry): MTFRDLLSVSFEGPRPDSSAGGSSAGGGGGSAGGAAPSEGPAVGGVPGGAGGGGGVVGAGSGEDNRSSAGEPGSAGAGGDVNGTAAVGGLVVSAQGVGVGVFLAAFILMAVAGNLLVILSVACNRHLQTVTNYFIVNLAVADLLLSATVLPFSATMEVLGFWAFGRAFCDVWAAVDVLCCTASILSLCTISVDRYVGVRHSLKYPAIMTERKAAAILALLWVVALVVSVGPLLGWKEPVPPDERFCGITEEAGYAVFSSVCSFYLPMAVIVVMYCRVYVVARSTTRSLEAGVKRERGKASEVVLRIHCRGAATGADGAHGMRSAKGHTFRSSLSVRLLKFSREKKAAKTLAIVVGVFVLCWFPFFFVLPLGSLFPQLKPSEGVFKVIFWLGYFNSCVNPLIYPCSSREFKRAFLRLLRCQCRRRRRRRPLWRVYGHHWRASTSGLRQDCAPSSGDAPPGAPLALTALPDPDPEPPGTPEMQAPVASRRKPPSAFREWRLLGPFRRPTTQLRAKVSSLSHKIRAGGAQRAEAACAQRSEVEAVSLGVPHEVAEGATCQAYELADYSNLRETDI

[4] = target: T4, Alpha-1A adrenergic receptor (Rattus norvegicus) (UniProt P43140); test: Antagonist activity at alpha1A adrenoceptor in Wistar rat vas deferens assessed as noradrenaline induced contractions
T4 sequence (whole entry): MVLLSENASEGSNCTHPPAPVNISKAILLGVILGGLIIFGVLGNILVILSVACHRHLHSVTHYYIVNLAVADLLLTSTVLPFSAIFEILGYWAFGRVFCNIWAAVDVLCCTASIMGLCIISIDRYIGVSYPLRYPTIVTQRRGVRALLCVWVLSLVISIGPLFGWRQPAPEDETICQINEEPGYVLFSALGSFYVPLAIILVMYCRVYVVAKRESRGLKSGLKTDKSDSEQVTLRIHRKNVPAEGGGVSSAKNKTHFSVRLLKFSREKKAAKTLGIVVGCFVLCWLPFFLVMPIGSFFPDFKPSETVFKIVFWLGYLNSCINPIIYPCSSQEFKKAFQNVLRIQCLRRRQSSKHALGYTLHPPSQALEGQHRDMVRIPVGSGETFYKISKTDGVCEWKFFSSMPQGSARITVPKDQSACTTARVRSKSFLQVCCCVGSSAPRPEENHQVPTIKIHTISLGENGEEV
Outline: (§2)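 Male Wistar rat (275-300 g) prostatic vas deferens in 20 mL organ bath, physiological salt solution, 37 °C, 5% CO2:95% O2, pH 7.4. Primed twice with 10 µM (-)-NA, 45 min wash/equilibration, then cumulative (-)-NA curve recorded isotonically. Antagonist incubated 30–60 min before repeat curve. pKb = log(DR-1) - log[B] from ED50 ratio; mean ± SE of 4–5 experiments.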

[5] = target: T5, Alpha-1B adrenergic receptor (Rattus norvegicus) (UniProt P15823); test: Antagonist activity at alpha1B adrenoceptor in Wistar rat spleen assessed as phenylephrine induced contractions
T5 sequence (whole entry): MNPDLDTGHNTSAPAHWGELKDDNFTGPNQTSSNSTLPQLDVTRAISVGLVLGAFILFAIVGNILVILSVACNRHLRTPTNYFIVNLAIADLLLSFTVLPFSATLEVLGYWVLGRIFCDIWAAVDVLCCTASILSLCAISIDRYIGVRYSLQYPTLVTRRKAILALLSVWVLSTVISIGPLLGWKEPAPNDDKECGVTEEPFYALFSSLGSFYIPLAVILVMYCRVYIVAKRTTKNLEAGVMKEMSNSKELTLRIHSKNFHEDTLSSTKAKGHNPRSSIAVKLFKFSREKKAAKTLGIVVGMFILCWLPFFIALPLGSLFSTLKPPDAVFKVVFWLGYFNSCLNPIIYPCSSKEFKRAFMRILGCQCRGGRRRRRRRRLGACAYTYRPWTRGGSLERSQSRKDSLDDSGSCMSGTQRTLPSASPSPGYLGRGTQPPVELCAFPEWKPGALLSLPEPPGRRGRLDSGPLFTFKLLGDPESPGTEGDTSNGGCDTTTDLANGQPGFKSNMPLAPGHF
Outline: (§3)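 Wistar rat spleen strips under 1 g resting tension, equilibrated 2 h, with 4 µM (±)-propranolol to block β-adrenoceptors. Cumulative phenylephrine curves measured isometrically at 30 min intervals, first discarded, second as control. Antagonist incubated 30–60 min before repeat curve. pKb from ED50 dose ratio via pKb = log(DR-1) - log[B]; mean ± SE of 4–5 experiments.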

[6] = target: T6, Alpha-1D adrenergic receptor (Rattus norvegicus) (UniProt P23944); test: Antagonist activity at alpha1D adrenoceptor in Wistar rat thoracic aorta assessed as noradrenaline induced contractions
T6 sequence (whole entry): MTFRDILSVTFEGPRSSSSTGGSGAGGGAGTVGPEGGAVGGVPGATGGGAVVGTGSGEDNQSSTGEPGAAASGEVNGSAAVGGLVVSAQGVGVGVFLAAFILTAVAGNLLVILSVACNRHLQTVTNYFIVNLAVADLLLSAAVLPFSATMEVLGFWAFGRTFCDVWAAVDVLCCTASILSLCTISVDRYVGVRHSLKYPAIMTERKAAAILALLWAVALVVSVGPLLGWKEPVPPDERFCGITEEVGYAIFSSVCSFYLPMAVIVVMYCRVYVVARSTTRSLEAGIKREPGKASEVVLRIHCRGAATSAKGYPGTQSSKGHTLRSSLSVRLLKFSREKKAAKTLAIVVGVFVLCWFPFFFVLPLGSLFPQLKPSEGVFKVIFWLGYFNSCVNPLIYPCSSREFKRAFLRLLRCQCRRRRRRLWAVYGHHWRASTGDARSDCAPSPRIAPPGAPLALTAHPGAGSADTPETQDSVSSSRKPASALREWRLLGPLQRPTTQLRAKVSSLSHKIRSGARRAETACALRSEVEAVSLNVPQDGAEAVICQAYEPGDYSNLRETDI
Outline: (§4)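 Endothelium-denuded helicoidal thoracic aorta strips (15 x 3 mm) from male Wistar rats, Krebs solution, 1 g tension, ≥2 h equilibration. Cumulative (-)-NA curves recorded isometrically at 1 h intervals, third as control. Antagonist equilibrated 60 min before fourth curve. NA solutions held 0.05% Na2S2O4. pKb = log(DR-1) - log[B]; mean ± SE of 4–5 experiments.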

[7] = target: T4, Alpha-1A adrenergic receptor (Rattus norvegicus); test: Antagonist activity at alpha1A adrenoceptor in Wistar rat vas deferans assessed as decrease in noradrenaline induced contractions at 0.1 uM; design: scale not given: the % may be the effect or the level left; outline: as §2
[8] = target: T5, Alpha-1B adrenergic receptor (Rattus norvegicus); test: Antagonist activity at alpha1B adrenoceptor in Wistar rat spleen assessed as decrease in phenylephrine induced contractions at 0.1 uM; design: scale not given: the % may be the effect or the level left; outline: as §3
[9] = target: T6, Alpha-1D adrenergic receptor (Rattus norvegicus); test: Antagonist activity at alpha1D adrenoceptor in Wistar rat thoracic aorta assessed as decrease in noradrenaline induced contractions at 0.1 uM; design: scale not given: the % may be the effect or the level left; outline: as §4

SMILES | Ki [1] [nM] | Ki [2] [nM] | Ki [3] [nM] | pKb [4] | pKb [5] | pKb [6] | Activity [7] [%] | Activity [8] [%] | Activity [9] [%]
COc1ccccc1N1CCN(CCn2c(=O)[nH]c3c(sc4ccc(NC(=O)Cc5ccccc5)cc43)c2=O)CC1 | 1.48 | 28.2 | 0.912 | – | – | – | – | – | –
COc1ccccc1N1CCN(CCn2c(=O)[nH]c3c(sc4ccc(NC(=O)CCCC(=O)N(C)Cc5ccccc5)cc43)c2=O)CC1 | 0.933 | 1.91 | 0.0562 | 7.82 | 7.77 | 9.15 | 90 | 100 | 100
COc1ccccc1N1CCN(CCn2c(=O)[nH]c3c(sc4ccc(NC(=O)CCCN(C)C)cc43)c2=O)CC1 | 1.7 | 1.66 | 1.66 | – | – | – | – | – | –
COc1ccccc1N1CCN(CCn2c(=O)[nH]c3c(sc4ccccc43)c2=O)CC1 | – | – | – | 8.61 | 8.44 | 8.89 | – | – | –
COc1ccccc1N1CCN(CCn2c(=O)[nH]c3c(sc4ccc(NC(=O)CCCc5ccccc5)cc43)c2=O)CC1 | 7.08 | 33.9 | 3.24 | – | – | – | – | – | –
COc1ccccc1N1CCN(CCn2c(=O)[nH]c3c(sc4ccc(NC(=O)CCCC(=O)NCCc5ccccc5)cc43)c2=O)CC1 | 1.62 | 6.46 | 1 | – | – | – | – | – | –
COc1ccccc1N1CCN(CCn2c(=O)[nH]c3c(sc4ccc(NC(=O)c5ccccc5)cc43)c2=O)CC1 | 1.1 | 10 | 0.575 | – | – | – | – | – | –
COc1ccccc1N1CCN(CCn2c(C)nc3c(sc4ccc(NC(=O)Cc5ccccc5)cc43)c2=O)CC1 | 3.39 | 30.2 | 3.31 | – | – | – | – | – | –
COc1ccccc1N1CCN(CCn2c(=O)[nH]c3c(sc4ccc(NC(=O)CCC(=O)NCc5ccccc5)cc43)c2=O)CC1 | 1.1 | 2.69 | 0.372 | – | – | – | – | – | –
COc1ccccc1N1CCN(CCn2c(=O)[nH]c3c(sc4ccc(NC(=O)CCCN(C)Cc5ccccc5)cc43)c2=O)CC1 | 6.92 | 7.41 | 4.07 | – | – | – | – | – | –
COc1ccccc1N1CCN(CCn2c(C)nc3c(sc4ccc(NC(=O)c5ccccc5)cc43)c2=O)CC1 | 3.89 | 38.9 | 5.01 | – | – | – | – | – | –
COc1ccccc1N1CCN(CCn2c(=O)[nH]c3c(sc4ccc(NC(=O)CCCCc5ccccc5)cc43)c2=O)CC1 | 5.25 | 36.3 | 1.17 | – | – | – | – | – | –
COc1ccccc1N1CCN(CCn2c(C)nc3c(sc4ccc(NC(=O)CCCC(=O)NCCc5ccccc5)cc43)c2=O)CC1 | 0.912 | 6.46 | 0.759 | – | – | – | – | – | –
COc1ccccc1N1CCN(CCn2c(=O)[nH]c3c(sc4ccc(NC(=O)CCCC(=O)NCc5ccccc5)cc43)c2=O)CC1 | 0.324 | 0.832 | 0.141 | 7.7 | 7.94 | 8.64 | 100 | 100 | 100
COc1ccccc1N1CCN(CCn2c(C)nc3c(sc4ccc(NC(=O)CCCNC(=O)Cc5ccccc5)cc43)c2=O)CC1 | 1 | 7.59 | 2.29 | – | – | – | – | – | –
COc1ccccc1N1CCN(CCn2c(C)nc3c(sc4ccc(NC(=O)CCCC(=O)NCc5ccccc5)cc43)c2=O)CC1 | 3.55 | 19.1 | 5.5 | – | – | – | – | – | –
